The values that follow come from ChEMBL document CHEMBL4270555, “Synthesis and biological evaluation of magnolol derivatives as melatonergic receptor agonists with potential use in depression” (Eur J Med Chem, 2018).

The structures appear in SMILES notation. The source made the active and inactive calls. No cut-off for these calls is given here.

Series [1] is described as follows: Drug metabolism in Sprague-Dawley rat feces assessed as 5'-acryloyl-2'-hydroxy-5-propionylbiphenyl-2-yl hydrogen sulfate formation at 100 mg/kg, po by UPLC-IT-TOF-MS analysis. Particulars: in vivo. The series is classed as ADME, organism-based. In outline: (§1)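 Rats (n = 6) housed in metabolic cages received 100.0 mg/kg orally; controls received 0.5% CMC-Na. Plasma, urine and faeces were collected and analyzed by LC-IT-TOF-MS on a C18 column at 30 °C. Gradient 5–100% acetonitrile with 0.05% formic acid over 18 min at 0.2 mL/min; positive and negative ion MS/MS.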

A short description of series [2]: Drug metabolism in Sprague-Dawley rat feces assessed as 5-allyl-5'-(1-hydroxyallyl)-2'-((2S,3R,4S,5S,6R)-3,4,5-trihydroxy-6-(hydroxymethyl)tetrahydro-2H-pyran-2-yloxy)biphenyl-2-yl hydrogen sulfate formation at 100 mg/kg, po by UPLC-IT-TOF-MS analysis. The series is classed as ADME, organism-based. Particulars: in vivo. In outline:
as §1

In series [3] the test system is Mus musculus. Kind of series: Increase in 3,4-dihydroxyphenylacetic acid level in Kunming mouse hypothalamus at 40 mg/kg, po treated for 7 days by HPLC-ECD analysis. The series is classed as functional, organism-based. An outline of the steps:
(§2)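 Male Kunming mice (18–20 g) given vehicle or 40 mg/kg for 7 days, then killed by cervical dislocation. Frontal cortex, hippocampus, striatum, hypothalamus and thalamus dissected on ice, homogenized in ice-cold 0.2 M perchloric acid with 0.1 mM EDTA, centrifuged 15,000 rpm, 20 min, 4 °C. Supernatant analysed by HPLC-ECD at +0.50 V; phosphate/octanesulfonate mobile phase pH 3.0 with 12% methanol. Levels in ng/g, mean ± SEM.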

The nature of series [4]: Drug metabolism in Sprague-Dawley rat plasma assessed as (2S,3S,4S,5R,6S)-6-(5-acryloyl-2'-hydroxy-5'-(1-hydroxyallyl)biphenyl-2-yloxy)-3,4,5-trihydroxytetrahydro-2H-pyran-2-carboxylic acid formation at 100 mg/kg, po by UPLC-IT-TOF-MS analysis. The class given is ADME, organism-based. The conditions noted are these: in vivo. In outline: as §1
Series [5] deals with Mus musculus. Kind of series: Increase in ratio of 3,4-dihydroxyphenylacetic acid and 4-hydroxy-3-methoxyphenylacetic acid to dopamine level in Kunming mouse thalamus at 40 mg/kg, po treated for 7 days by HPLC-ECD analysis. The series is classed as functional, organism-based. An outline of the steps:
as §2

Series [6] in a line: Drug metabolism in Sprague-Dawley rat urine assessed as 5'-acryloyl-2'-hydroxy-5-propionylbiphenyl-2-yl hydrogen sulfate formation at 100 mg/kg, po by UPLC-IT-TOF-MS analysis. The class given is ADME, organism-based. Particulars: in vivo. In outline: (§3)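 Male/unspecified SD rats (n = 6) housed individually in metabolic cages, dosed orally at 100.0 mg/kg; controls given 0.5% CMC-Na orally. Plasma, urine and faeces collected. LC-IT-TOF-MS on C18 column at 30 °C, formic acid (0.05%) water/acetonitrile gradient 5–100% B over 18 min, 0.2 mL/min; positive and negative ion modes with automatic MS/MS.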

Series [7] can be described thus: Drug metabolism in Sprague-Dawley rat feces assessed as (2S,3R,4S,5S,6R)-2-(5,5'-diallyl-2'-methoxybiphenyl-2-yloxy)-6-(hydroxymethyl)tetrahydro-2H-pyran-3,4,5-triol formation at 100 mg/kg, po by UPLC-IT-TOF-MS analysis. The series is classed as ADME, organism-based. Particulars: in vivo. In outline:
as §1

Series [8] is described as follows: Drug level in Sprague-Dawley rat feces at 100 mg/kg, po by UPLC-IT-TOF-MS analysis. The class given is ADME, organism-based. The conditions noted are these: in vivo. In outline:
as §1

The nature of series [9]: Drug metabolism in Sprague-Dawley rat plasma assessed as 5'-(1-hydroxyallyl)-5-propyl-2'-((2S,3R,4S,5S,6R)-3,4,5-trihydroxy-6-(hydroxymethyl)tetrahydro-2H-pyran-2-yloxy)biphenyl-2-yl hydrogen sulfate formation at 100 mg/kg, po by UPLC-IT-TOF-MS analysis. The series is classed as ADME, organism-based. Particulars: in vivo. An outline of the steps: as §1
In series [10] the test system is Mus musculus. The experiment in a line: Increase in 5-hydroxyindole-3-acetic acid level in Kunming mouse frontal cortex at 40 mg/kg, po treated for 7 days by HPLC-ECD analysis. The class given is functional, organism-based. An outline of the steps:
as §2

Series [11] relates to Mus musculus. The experiment in a line: Antidepressant activity in po dosed Kunming mouse assessed as decrease in immobility duration by forced swim test. The series is classed as functional, organism-based. An outline of the steps: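 Male Kunming mice (18–20 g) given 10, 20 or 40 mg/kg orally; fluoxetine and agomelatine 20 mg/kg as references. Each mouse swam 6 min in a cylinder (25 × 15 cm) holding 10 cm of water at 25 ± 1 °C. Immobility over the last 4 min was scored by video tracking; n = 10, mean ± SEM versus vehicle.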

Series [12] can be described thus: Drug metabolism in Sprague-Dawley rat feces assessed as 5'-(1-hydroxyallyl)-5-propyl-2'-((2S,3R,4S,5S,6R)-3,4,5-trihydroxy-6-(hydroxymethyl)tetrahydro-2H-pyran-2-yloxy)biphenyl-2-yl hydrogen sulfate formation at 100 mg/kg, po by UPLC-IT-TOF-MS analysis. The class given is ADME, organism-based. The conditions noted are these: in vivo. In outline: as §1
The nature of series [13]: Drug level in Sprague-Dawley rat urine at 100 mg/kg, po by UPLC-IT-TOF-MS analysis. The class given is ADME, organism-based. Particulars: in vivo. In outline: as §1
Series [14] has as its system Mus musculus. The experiment in a line: Increase in ratio of 5-hydroxyindole-3-acetic acid to 5-hydroxytryptamine level in Kunming mouse hippocampus at 40 mg/kg, po treated for 7 days by HPLC-ECD analysis. The series is classed as functional, organism-based. An outline of the steps: as §2
Series [15] is described as follows: Drug metabolism in Sprague-Dawley rat urine assessed as 1-(2'-hydroxy-5'-(1-hydroxyallyl)-6-((2S,3R,4S,5S,6R)-3,4,5-trihydroxy-6-(hydroxymethyl)tetrahydro-2H-pyran-2-yloxy)biphenyl-3-yl)prop-2-en-1-one formation at 100 mg/kg, po by UPLC-IT-TOF-MS analysis. The series is classed as ADME, organism-based. The conditions noted are these: in vivo. An outline of the steps: as §3

Series [16] can be described thus: Drug metabolism in Sprague-Dawley rat plasma assessed as (2S,3S,4S,5R,6S)-3,4,5-trihydroxy-6-(5-(1-hydroxyallyl)-5'-(2-hydroxypropyl)-2'-methoxybiphenyl-2-yloxy)tetrahydro-2H-pyran-2-carboxylic acid formation at 100 mg/kg, po by UPLC-IT-TOF-MS analysis. The series is classed as ADME, organism-based. Particulars: in vivo. In outline: as §1
Series [17] is described as follows: Drug metabolism in Sprague-Dawley rat urine assessed as (2S,3S,4S,5R,6S)-6-(5,5'-diallyl-2'-methoxybiphenyl-2-yloxy)-3,4,5-trihydroxytetrahydro-2H-pyran-2-carboxylic acid formation at 100 mg/kg, po by UPLC-IT-TOF-MS analysis. The series is classed as ADME, organism-based. Particulars: in vivo. An outline of the steps: as §3
The nature of series [18]: Drug metabolism in Sprague-Dawley rat urine assessed as 5,5'-bis(1-hydroxyallyl)biphenyl-2,2'-diol formation at 100 mg/kg, po by UPLC-IT-TOF-MS analysis. The series is classed as ADME, organism-based. Particulars: in vivo. An outline of the steps:
as §3

A short description of series [19]: Drug metabolism in Sprague-Dawley rat feces assessed as (2S,3S,4S,5R,6S)-6-(5-acryloyl-2'-hydroxy-5'-(1-hydroxyallyl)biphenyl-2-yloxy)-3,4,5-trihydroxytetrahydro-2H-pyran-2-carboxylic acid formation at 100 mg/kg, po by UPLC-IT-TOF-MS analysis. The class given is ADME, organism-based. The conditions noted are these: in vivo. An outline of the steps:
as §1

A short description of series [20]: Drug level in Sprague-Dawley rat plasma at 100 mg/kg, po by UPLC-IT-TOF-MS analysis. The series is classed as ADME, organism-based. The conditions noted are these: in vivo. In outline:
as §1

The nature of series [21]: Drug metabolism in Sprague-Dawley rat feces assessed as 2S,3S,4S,5R,6S)-6-(5,5'-diallyl-2'-((2S,3R,4S,5S,6R)-3,4,5-trihydroxy-6-(hydroxymethyl)tetrahydro-2H-pyran-2-yloxy)biphenyl-2-yloxy)-3,4,5-trihydroxytetrahydro-2H-pyran-2-carboxylic acid formation at 100 mg/kg, po by UPLC-IT-TOF-MS analysis. The class given is ADME, organism-based. Particulars: in vivo. In outline: as §1

For `C=CCc1ccc(O)c(-c2cc(CC=C)ccc2O[C@@H]2O[C@H](CO)[C@@H](O)[C@H](O)[C@H]2O)c1`, the Drug metabolism result in series [1] was “Metabolite_Notdetected”; in [2], “Metabolite_Detected”; in [4] it was “Metabolite_Notdetected”; in series [6], “Metabolite_Detected”; in series [7], “Metabolite_Detected”; in series [9], “Metabolite_Notdetected”. The Drug metabolism entry is listed as “Metabolite_Detected” in series [12]; “Metabolite_Detected” in series [15]; “Metabolite_Notdetected” in series [16]; “Metabolite_Detected” in series [17]; “Metabolite_Detected” in series [18]; “Metabolite_Notdetected” in series [19]. In addition, in series [21], the Drug metabolism result is listed as “Metabolite_Detected”. The outcome in the series on Mus musculus [3], in the series with Mus musculus [5], with Mus musculus [10] and with Mus musculus [14] was Active. For the same molecule, the Drug uptake result in series [8] is listed as “Not Active”; in [13], “Not Active”; in series [20], “Active”. The Activity entry in the series on Mus musculus [11] is “Dose-dependent effect”.
